Reference: publication PMC3857970 (European journal of medicinal chemistry, 2012)
Where two headings read alike, the source gives them in different places.

How the values were obtained:
[1] = molecular target: recombinant human ALR2 (Homo sapiens, UniProt P15121); test: ALR2 inhibition assay; format: biochemical; details: for enhancement of ALR2 inhibitory activity: Michael adducts from N-benzyl / phenyl indoles
[2] = system: human red blood cells (RBC); test: Sorbitol accumulation in RBC under high glucose conditions; format: cell-based; details: ex vivo high glucose conditions
How it was run: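 Fasted healthy male donors' heparinised blood; RBC washed three times in isotonic saline at 4 °C, resuspended in Krebs-Ringer bicarbonate pH 7.4 (5% CO2). Duplicates incubated 3 h, 37 °C, 5% CO2, with 5.5 or 55 mM glucose, with test compound at 1.4–20 µM. Cells homogenised in 0.8 M perchloric acid, spun, supernatant adjusted to pH 3.5 with K2CO3; sorbitol measured fluorometrically.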

[3] = average of four experimental values

Row | IC50 [1] [µM] | SMILES | also measured
1 | > 500 | COc1cc(/C=C/C(=O)N2CCC=C(C(O)c3ccc(C)cc3)C2=O)cc(OC)c1OC (stereo not drawn) [Compound 32i, (E)-3-(Hydroxy(p-tolyl)methyl)-1-(3-(3,4,5-trimethoxyphenyl)acryloyl)-5,6-dihydropyridin-2(1H)-one] | 
2 | > 500 | O=C1C=CCCN1C(=O)/C=C/c1ccc2c(c1)OCO2 [Compound 16, (E)-1-(3-(Benzo[d][1,3]dioxol-5-yl)acryloyl)-5,6-dihydropyridin-2(1H)-one] | 
3 | > 500 | COc1cc(/C=C/C(=O)N2CCC=C(C(O)c3ccccn3)C2=O)cc(OC)c1OC (stereo not drawn) [Compound 32f, (E)-3-(Hydroxy(pyridin-2-yl)methyl)-1-(3-(3,4,5-trimethoxyphenyl)acryloyl)-5,6-dihydropyridin-2(1H)-one] | 
4 | > 500 | COc1cc(/C=C/C(=O)N2CCC=C(C(O)c3ccc([N+](=O)[O-])cc3)C2=O)cc(OC)c1OC (stereo not drawn) [Compound 32d, (E)-3-(Hydroxy(4-nitrophenyl)methyl)-1-(3-(3,4,5-trimethoxyphenyl)acryloyl)-5,6-dihydropyridin-2(1H)-one] | 
5 |  | COc1cc(C(CC(=O)N2CCC(c3c(-c4ccccc4)[nH]c4ccccc34)CC2=O)c2c(-c3ccccc3)[nH]c3ccccc23)cc(OC)c1OC (stereo not drawn) [Compound 3e, 1-(3-(3,4,5-Trimethoxyphenyl)-3-(2-phenyl-1H-indol-3-yl)propanoyl)-4-(2-phenyl-1H-indol-3-yl)piperidin-2-one] | effect on sorbitol accumulation (in words) [2]: inhibited the sorbitol accumulation; enhancement of ALR2 inhibitory activity [1]: 40 folds
6 | > 500 | O=C1C=CCCN1C(=O)/C=C/c1cccc(Oc2ccccc2)c1 [Compound 20, (E)-1-(3-(3-Phenoxyphenyl)acryloyl)-5,6-dihydropyridin-2(1H)-one] | 
7 | 72 | COc1cc(C(CC(=O)O)c2c(C)[nH]c3ccccc23)cc(OC)c1OC (stereo not drawn) [Compound 4, 3-(3,4,5-Trimethoxyphenyl)-3-(2-methyl-1H-indol-3-yl) propanoic acid] | 
8 |  | COc1cc(C(CC(=O)N2CCC(c3cn(Cc4ccccc4)c4ccccc34)CC2=O)c2cn(Cc3ccccc3)c3ccccc23)cc(OC)c1OC (stereo not drawn) [Compound 3c, 1-(3-(1-Benzyl-1H-indol-3-yl)-3-(3,4,5-trimethoxyphenyl)propanoyl)-4-(1-benzyl-1H-indol-3-yl)piperidin-2-one] | effect on sorbitol accumulation (in words) [2]: inhibited the sorbitol accumulation; enhancement of ALR2 inhibitory activity [1]: 40 folds
9 | 350 | O=C1C=CCCN1C(=O)/C=C/c1ccc2ccccc2c1 [Compound 18, (E)-1-(3-(Naphthalen-2-yl)acryloyl)-5,6-dihydropyridin-2(1H)-one] | 
10 | > 500 | COc1ccc(OC)c(/C=C/C(=O)N2CCC=CC2=O)c1 [Compound 14, (E)-1-(3-(2,5-Dimethoxyphenyl)acryloyl)-5,6-dihydropyridin-2(1H)-one] | 
11 | > 500 | COc1cc(/C=C/C(=O)N2CCC=C(C(O)c3ccccc3)C2=O)cc(OC)c1OC (stereo not drawn) [Compound 32j, (E)-3-(Hydroxy(phenyl)methyl)-1-(3-(3,4,5-trimethoxyphenyl)acryloyl)-5,6-dihydropyridin-2(1H)-one] | 
12 | > 500 | COc1cc(C(CC(=O)N2CCC=CC2=O)c2c[nH]c3ccccc23)cc(OC)c1OC (stereo not drawn) [Compound 2a, 1-(3-(1H-Indol-3-yl)-3-(3,4,5-trimethoxyphenyl)propanoyl)-5,6-dihydropyridin-2(1H)-one] | 
13 | > 500 | O=C1C=CCCN1C(=O)/C=C/c1cccs1 [Compound 22, (E)-1-(3-(Thiophen-2-yl)acryloyl)-5,6-dihydropyridin-2(1H)-one] | 
14 | > 500 | COc1cc(/C=C/C(=O)N2CCC=C(C(O)c3ccc(C#N)cc3)C2=O)cc(OC)c1OC (stereo not drawn) [Compound 32e, (E)-4-(Hydroxy(2-oxo-1-(3-(3,4,5-trimethoxyphenyl)acryloyl)-1,2,5,6-tetrahydropyridin-3-yl)methyl)benzonitrile] | 
15 |  | COc1ccc2[nH]cc(C(CC(=O)N3CCC=CC3=O)c3cc(OC)c(OC)c(OC)c3)c2c1 (stereo not drawn) [Compound 2j, 1-(3-(5-Methoxy-1H-indol-3-yl)-3-(3,4,5-trimethoxyphenyl)propanoyl)-5,6-dihydropyridin-2(1H)-one] | effect on sorbitol accumulation (in words) [2]: inhibited the sorbitol accumulation
16 | 400 | O=C1C=CCCN1C(=O)/C=C/c1cccc(C(F)(F)F)c1 [Compound 13, (E)-1-(3-(3-(Trifluoromethyl)phenyl)acryloyl)-5,6-dihydropyridin] | 
17 | > 500 | COC(=O)/C=C/c1cc(OC)c(OC)c(OC)c1 [Compound 5, (E)-Methyl 3-(3,4,5-trimethoxyphenyl)acrylate] | 

Row | IC50 [1] [µM] | SMILES | also measured
18 | > 500 | COc1cc(/C=C/C(=O)N2CCC=C(C(O)c3ccc(F)cc3)C2=O)cc(OC)c1OC (stereo not drawn) [Compound 32b, (E)-3-((4-Fluorophenyl)(hydroxy)methyl)-1-(3-(3,4,5-trimethoxyphenyl)acryloyl)-5,6-dihydropyridin-2(1H)-one] | 
19 | 100 | COc1cc(C(CC(=O)N2CCC=CC2=O)c2cn(C)c3ccccc23)cc(OC)c1OC (stereo not drawn) [Compound 2b, 1-(3-(3,4,5-Trimethoxyphenyl)-3-(1-methyl-1H-indol-3-yl)propanoyl)-5,6-dihydropyridin-2(1H)-one] | 
20 | > 500 | COc1cc(/C=C/C(=O)N2CCCCC2)cc(OC)c1OC [Compound 33, (E)-1-(Piperidin-1-yl)-3-(3,4,5-trimethoxyphenyl) prop-2-en-1-one] | 
21 |  | COc1cc(/C=C/C(=O)N2CCC=C(C(O)c3cccs3)C2=O)cc(OC)c1OC (stereo not drawn) [Compound 32g, (E)-3-(Hydroxy(thiophen-2-yl)methyl)-1-(3-(3,4,5-trimethoxyphenyl)acryloyl)-5,6-dihydropyridin-2(1H)-one] | IC50 [1, 3]: > 500 µM
22 | > 500 | COc1cc(/C=C/C(=O)N2CCCC2=O)cc(OC)c1OC [Compound 34, (E)-1-(3-(3,4,5-Trimethoxyphenyl)acryloyl)pyrrolidin-2-one] | 
23 |  | COc1cc(/C=C/C(=O)N2CCC=CC2=O)cc(OC)c1OC [Compound 1, 5,6-Dihydro-1-((E)-3-(3,4,5-trimethoxyphenyl)acryloyl) pyridin-2(1H)-one] | ALR2 inhibitory activity (in words) [1]: moderate activity
24 | > 500 | COc1cc(C(CC(=O)N2CCC(c3c[nH]c4ccc(I)cc34)CC2=O)c2c[nH]c3ccc(I)cc23)cc(OC)c1OC (stereo not drawn) [Compound 3f, 1-(3-(5-Iodo-1H-indol-3-yl)-3-(3,4,5-trimethoxyphenyl)propanoyl)-4-(5-iodo-1H-indol-3-yl)piperidin-2-one] | 
25 | > 500 | O=C1C=CCCN1C(=O)/C=C/c1ccc(Cl)cc1 [Compound 17, (E)-1-(3-(4-Chlorophenyl)acryloyl)-5,6-dihydropyridin-2(1H)-one] | 
26 | > 500 | COc1cc(C(CC(=O)N2CCC(c3cn(C)c4ccccc34)CC2=O)c2cn(C)c3ccccc23)cc(OC)c1OC (stereo not drawn) [Compound 3b, 1-(3-(3,4,5-Trimethoxyphenyl)-3-(1-methyl-1H-indol-3-yl)propanoyl)-4-(1-methyl-1H-indol-3-yl)piperidin-2-one] | 
27 | > 500 | COc1cc(/C=C/C(=O)N2CCC=C(C(O)c3ccccc3[N+](=O)[O-])C2=O)cc(OC)c1OC (stereo not drawn) [Compound 32c, (E)-3-(Hydroxy(2-nitrophenyl)methyl)-1-(3-(3,4,5-trimethoxyphenyl)acryloyl)-5,6-dihydropyridin-2(1H)-one] | 
28 | 500 | O=C1C=CCCN1C(=O)/C=C/C=C/c1ccc2c(c1)OCO2 [Compound 30, 1-((2E,4E)-5-(Benzo[d][1,3]dioxol-5-yl)penta-2,4-dienoyl)-5,6-dihydropyridin-2(1H)-one] | 
29 | 80 | COc1cc(C(CC(=O)N2CCC(c3c[nH]c4ccccc34)CC2=O)c2c[nH]c3ccccc23)cc(OC)c1OC (stereo not drawn) [Compound 3a, 1-(3-(1H-Indol-3-yl)-3-(3,4,5-trimethoxyphenyl)propanoyl)-4-(1H-indol-3-yl)piperidin-2-one] | 
30 | > 500 | COc1cc(C(CC(=O)N2CCC=CC2=O)c2c[nH]c3ccc(I)cc23)cc(OC)c1OC (stereo not drawn) [Compound 2f, 1-(3-(5-Iodo-1H-indol-3-yl)-3-(3,4,5-trimethoxyphenyl)propanoyl)-5,6-dihydropyridin-2(1H)-one] | 
31 | > 500 | COc1cc(/C=C/C(=O)N2CCC=C(C(O)c3ccc4ccccc4c3)C2=O)cc(OC)c1OC (stereo not drawn) [Compound 32h, (E)-3-(Hydroxy(naphthalen-2-yl)methyl)-1-(3-(3,4,5-trimethoxyphenyl)acryloyl)-5,6-dihydropyridin-2(1H)-one] | 
32 |  | O=C1C=CCCN1C(=O)/C=C/c1ccc(Br)cc1 [Compound 15, (E)-1-(3-(4-Bromophenyl)acryloyl)-5,6-dihydropyridin-2(1H)-one] | IC50 [1, 3]: 350 µM
33 | > 500 | COc1cc(/C=C/C(=O)n2c(=O)oc3ccccc32)cc(OC)c1OC [Compound 35, (E)-3-(3-(3,4,5-Trimethoxyphenyl)acryloyl)benzo[d]oxazol-2(3H)-one] | 
34 | > 500 | O=C1C=CCCN1C(=O)C=Cc1ccccc1 [Compound 12, 1-Cinnamoyl-5,6-dihydropyridin-2(1H)-one] | 
